In the library only some 1.2% were active in any assay of this set; here they are far more common.
ASAP1 inh – inhibitors of human ASAP1 ArfGAP activity; Q9ULH1; ASAP1-stimulated ARF1 GTP hydrolysis, GDP FP detection; inhibition, % at 16.5 µM; hit rate 0.19% among 360,000; AID 624377; in the data active means inhibition above about 25%;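 further: 0% = vehicle with enzyme and substrate and 100% = no enzyme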
PREPL inh – inhibitors of human prolyl oligopeptidase-like enzyme PREPL. recombinant PREPL, fluorescence polarization activity-based probe. inhibition, % at 5.96 µM. hit rate 0.68% among 320,000; in the data active means inhibition above about 43%;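 further: 0% = enzyme with DMSO and 100% = wells lacking enzyme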
IDE cell inh – inhibits human insulin-degrading enzyme in HEK cells. P14735. FAbetaB cleavage, fluorescence polarization. inhibition, % at 5.59 µM. hit rate 0.41% among 320,000;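 active means percent inhibition above the average of all tested compounds plus 3 SD, set per screening campaign, cut at about 16% in these data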;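 further: IDE supplied by intact live HEK cells; FP after avidin binding of uncleaved biotin substrate so inhibition keeps polarization high; 0% = DMSO wells and 100% = 60 µM reference IDE inhibitor Ii1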
Target sequence (P14735 whole entry, looked up): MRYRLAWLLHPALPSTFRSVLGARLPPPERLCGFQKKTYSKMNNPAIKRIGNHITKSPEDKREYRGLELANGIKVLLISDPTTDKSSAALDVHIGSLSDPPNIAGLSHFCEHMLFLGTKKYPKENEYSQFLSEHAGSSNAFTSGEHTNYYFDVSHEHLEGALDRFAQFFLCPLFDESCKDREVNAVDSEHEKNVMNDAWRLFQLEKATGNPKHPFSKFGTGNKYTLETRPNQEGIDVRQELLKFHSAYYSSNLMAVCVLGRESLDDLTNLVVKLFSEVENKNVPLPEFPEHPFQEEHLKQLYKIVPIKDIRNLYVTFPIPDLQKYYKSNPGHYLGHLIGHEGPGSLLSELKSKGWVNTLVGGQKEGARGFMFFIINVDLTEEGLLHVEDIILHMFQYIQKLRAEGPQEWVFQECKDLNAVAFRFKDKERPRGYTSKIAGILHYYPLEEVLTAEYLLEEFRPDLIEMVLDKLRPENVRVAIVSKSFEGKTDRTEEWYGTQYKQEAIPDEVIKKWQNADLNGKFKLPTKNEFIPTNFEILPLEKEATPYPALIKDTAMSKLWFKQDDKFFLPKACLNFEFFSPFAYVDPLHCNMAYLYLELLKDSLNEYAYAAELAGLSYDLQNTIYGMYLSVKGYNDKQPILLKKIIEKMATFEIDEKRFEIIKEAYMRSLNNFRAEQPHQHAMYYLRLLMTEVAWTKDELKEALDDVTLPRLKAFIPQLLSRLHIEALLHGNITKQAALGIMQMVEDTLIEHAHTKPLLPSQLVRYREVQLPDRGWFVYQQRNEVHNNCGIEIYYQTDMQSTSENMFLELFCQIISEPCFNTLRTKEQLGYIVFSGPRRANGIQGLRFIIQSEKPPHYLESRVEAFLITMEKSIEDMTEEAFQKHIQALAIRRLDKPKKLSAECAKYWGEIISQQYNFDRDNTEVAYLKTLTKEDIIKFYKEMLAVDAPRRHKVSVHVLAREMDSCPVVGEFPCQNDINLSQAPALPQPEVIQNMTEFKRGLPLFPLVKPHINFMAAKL
IDE act – IDE (human) activation, cell-based; HEK cells, FAbeta-B cleavage, fluorescence polarization; 0% vehicle, 100% cell-free pure enzyme wells; activation, % at 5.96 µM; hit rate 0.073% among 340,000; AID 493087;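 active means activation above the mean of all tested compounds plus 3 SD, set per screening campaign, cut at about 17% in these data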
ARFGAP1 inh – rat ARFGAP1 inhibition | Q62848 | Arfgap1-stimulated ARF1 GTP hydrolysis, GDP FP detection | inhibition, % at 16.5 µM | hit rate 0.26% among 360,000 | AID 651572;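 active means inhibition above a per-plate limit, mean inhibition of low control wells plus 3 SD, cut at about 25% in these data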;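 further: 0% = DMSO wells with enzyme and 100% = wells lacking Arfgap1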
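system = rat Arfgap1 catalytic domain, aa 1-136 | technique = FP, GDP Alexa 633 tracer displaced from anti-GDP antibody, 620/688 nm | compound = one concentration, 16.5 µM, DMSO 1.26% | medium = HEPES-based buffer, pH 7.5 | timing = compound-enzyme preincubation 20 min, reaction 120 min, detection 60 min, 25 °C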
* = called active by the depositor; . = no result given; + = active, no number.

SMILES | ASAP1 inh | PREPL inh | IDE cell inh | IDE act | ARFGAP1 inh
COc1cc(/C=C(\C#N)c2nc3c(s2)CCCC3)ccc1O | . | 19.5 | 145.6* | . | .
CCOC(=O)/C(C#N)=C/C=C1\C=Cc2ccccc2N1CC | 10.1 | 32.5 | 12.5 | -32.8 | 20.9
CCC1(CC)NC(=O)N(CC(=O)OC(C)C(=O)Nc2ccc(NC(C)=O)cc2)C1=O (configuration not stated) | 2.4 | 7.1 | -3.1 | -1.9 | 0.2
COc1ccc(C2SCC(C(=O)O)N2C(C)=O)cc1OC (configuration not stated) | -1.9 | 9.7 | 1.9 | 7.1 | 26.8*
COc1cc(/C=C/c2nc3ccccc3c(=O)[nH]2)ccc1O | 1.7 | . | . | . | 19.6
Cc1ccccc1OCCn1cc(C(=S)N2CCN(C)CC2)c2ccccc21 | -0.7 | 58.5* | -0.5 | 0.1 | 6.5
Cc1ccc2[nH]c3c(N4CCc5ccccc5C4)ncnc3c2c1 | 17.4 | 46.4* | 61.8* | -17.0 | 22.4
CC(OC(=O)/C(C#N)=C/c1ccc(N(C)C)cc1)C(=O)NCc1ccco1 (configuration not stated) | -3.7 | -26.0 | 3.8 | -3.7 | 10.1
CCOC(=O)[C@@H]1CSCCS(=O)(=O)N1C(=O)[C@H](Cc1ccccc1)NC(=O)OC(C)(C)C | -1.8 | . | . | . | 6.4
CSc1ccccc1OCc1cc(C(=O)NCCn2nc(C)cc2C)no1 | 4.1 | 5.3 | -5.4 | 34.0* | -12.7
Cn1c(/C(C#N)=C/c2cccc(O)c2)nc2ccccc21 | 11.9 | -6.4 | 1.7 | 9.3 | 10.2
CCc1cc(Cn2nc(C(=O)O)cc2-c2ccccc2)on1 | -5.8 | 3.0 | 0.7 | 19.3* | -7.5
CC(C)c1ccc(NC(=O)C2CCCCC2C(=O)O)cc1 (configuration not stated) | -0.1 | -6.1 | -0.8 | 5.5 | -11.6
Cc1ccc(C(=O)N2CCN(S(=O)(=O)c3ccccc3)CC2)s1 | -4.1 | -9.5 | -2.6 | -1.6 | -1.7
COc1ccc(NC(=O)c2cc([N+](=O)[O-])ccc2O)cc1 | -0.2 | 0.9 | 3.4 | 22.2* | -6.4
O=C(NNC1CC(=O)N(c2ccccc2)C1=O)c1ccc(COc2ccccc2Cl)o1 (configuration not stated) | -3.5 | -4.2 | 5.4 | 2.3 | 6.8
CCCCCCc1cc2cc(-c3nnc(-c4ccccc4OC)o3)c(=O)oc2cc1O | 6.5 | 11.4 | 48.0* | 5.5 | -13.5
Cc1cc(C)c2sc(N(CCCN(C)C)C(=O)COc3ccc(Cl)cc3)nc2c1 | 11.2 | -47.5 | 3.2 | 26.9* | 11.7
CCc1ccc(O)c(N=Cc2cccc(C)c2O)c1 | -11.3 | -0.1 | 5.1 | 5.8 | 1.0
COC(=O)C1=C(C)N(Cc2ccccc2)C(=NCc2ccccc2)N[C@H]1c1cccc(C(F)(F)F)c1 | . | -28.0 | 6.4 | 21.9* | .
OC(c1ccccc1)(c1ccccc1)C1CCN(CCCOc2cccc(F)c2)CC1 | -2.0 | . | . | . | 3.8
C#CCOCCOCCOCCNc1nc(N2CCOCC2)nc(N2CCN(C(=O)CCCCCCCCCCNC(=O)[C@@H]([C@H](C)CC)n3cc(CCCCCN)nn3)CC2)n1 | -12.7 | 15.5 | 0.2 | 7.6 | 10.1
CN(C)CCCN(C(=O)COc1ccc(Cl)cc1)c1nc2ccc(F)cc2s1 | -8.3 | -27.8 | 7.6 | 17.8* | -2.5
N=C(N)c1ccc(N=Nc2c(O)ccc3c2[nH]c2ccccc23)cc1 | 174.8* | . | . | 7.6 | +
COc1ccc(CNc2ncnc3c2[nH]c2ccccc23)cc1 | 4.0 | 24.6 | 60.5* | . | -12.4
SMILES | ASAP1 inh | PREPL inh | IDE cell inh | IDE act | ARFGAP1 inh
C=CCn1c(O)c(N=NC(=O)OCC)c2ccccc21 | 9.2 | 3.2 | 0.2 | -1.4 | 16.9
COCCNC(=O)c1c(N)[nH]c(C(=O)c2ccc(Br)cc2)c1-c1ccc(Br)cc1 | -8.0 | . | . | . | -2.1
O=C(O)c1cc(O)c2c(c1)[C@@H]([C@H]1c3cc(C(=O)O)cc(O)c3C(=O)c3c(O[C@@H]4O[C@H](CO)[C@@H](O)[C@H](O)[C@H]4O)cccc31)c1cccc(OC3O[C@H](CO)[C@@H](O)[C@H](O)[C@H]3O)c1C2=O (some centres not stated) | 6.3 | 106.4* | -1.1 | 3.1 | 10.9
CCN(CC)c1ccc(/C=N/N=C(N)N)c(O)c1 | 5.6 | 17.5 | -1.6 | 17.5* | -10.8
CC(C)N(C(=O)CSc1ccc(S(=O)(=O)N2CCCCC2)cn1)C(C)C | -0.7 | 11.1 | 1.6 | 5.5 | 10.8
C[C@H](NC(=O)c1nc[nH]c1C(=O)N1CCN(C(=O)OC(C)(C)C)CC1)C(=O)OCc1ccccc1 | -0.3 | 9.5 | 4.7 | 1.4 | 0.2
O=C(Nc1ccc2nc(-c3ccco3)c(-c3ccco3)nc2c1)N1CCCCCC1 | . | 75.0* | -0.8 | . | .
